Measured values from different studies.
Target: Serine/threonine-protein kinase Nek4 (NEK4, Homo sapiens, UniProt P51957)

| Structure (SMILES) | test | conditions | remaining binding |
| --- | --- | --- | --- |
| CNC(=O)[C@@H]1CC[C@@H](n2c(-c3ccc4cnccc4c3)nc3ccc(C(=O)NCc4cccc(C(N)=O)c4)cc32)C1 | binding, competition with immobilised ligand | 1 µM | 100% |
| Nc1ncc2c(n1)-c1c([nH]c3ccc(C#CC4CC4)cc13)CCCC2 | binding, competition with immobilised ligand | 1 µM | 84% |
| FC(F)(F)c1ccc2c(c1)nc(-c1cccnc1)n2C1CC1 | cell-free assay, competition with immobilised ligand | 1 µM | 100% |
| CCN1CCN(Cc2ccc(C(=O)Nc3ccc(C)c(Oc4ccc5c(c4)CC(=O)N5)c3)cc2C(F)(F)F)CC1 | binding, competition with immobilised ligand | 1 µM | 100% |
| O=C(Nc1c[nH]nc1C(=O)NC1CCNCC1)c1cc(F)cc(F)c1 | binding, competition with immobilised ligand | 1 µM | 91% |
| CC(=O)C1=C(C)N(c2cccc(C(F)(F)F)c2)C(=O)N[C@@H]1c1ccc(C#N)nc1 | cell-free assay, competition with immobilised ligand | 1 µM | 93.9% |
| CC1CCCN1c1nccc(-c2cnn3ncccc23)n1 (centres unmarked) | binding | 1 µM | 100% |
| CCC(=O)N[C@H]1CC[C@@H](C(=O)N(C)c2ccc(-c3nc4ccccc4o3)cc2)C1 | cell-free assay, competition with immobilised ligand | 1 µM | 99% |
| COc1ncc2cc3ccccc3nc2c1C#N | cell-free assay, competition with immobilised ligand | 5 µM | 93% |
| CO[C@@H](C)c1c(Nc2ccc([C@H](N(C)C(=O)C3CCS(=O)(=O)CC3)C(F)(F)F)cc2)cnc2cc(Cl)nn12 | cell-free assay, competition with immobilised ligand | 1 µM | 90% |
| N[C@H]1CCN(c2nccc(-c3cnn4ncccc34)n2)C1 | binding | 1 µM | 100% |
| Cc1cnc(Nc2ccc(C(=O)N3CCC(N4CCCC4)CC3)cc2)nc1-c1cc2ccccc2s1 | binding, competition with immobilised ligand | 1 µM | 59% |
| Cn1nc(C(=O)NCc2ccc(C(=O)O)cc2)cc1-c1ccc2[nH]ccc2c1 | cell-free assay, competition with immobilised ligand | 0.1 µM | 84% |
| O=C(NCCCN1CCOCC1)c1ccc(Nc2nccc(-c3cc4ccccc4s3)n2)cc1 | binding, competition with immobilised ligand | 1 µM | 100% |
| C[C@@H]1CCN(c2nccc(-c3cnn4ncccc34)n2)C1 | binding | 1 µM | 83% |
| C=CC(=O)N1CCC(C(=O)NCC(=O)N2CCN(c3nc(-c4cnc(N)nc4C(F)F)nc(N4CCOCC4)n3)CC2)CC1 | binding, competition with immobilised ligand | 1 µM | 81% |
| CN(c1nccc(-c2cnn3ncccc23)n1)C1CC1 | binding | 1 µM | 100% |
| O=C(c1ccc(Nc2ncc(Cl)c(-c3cc4ccccc4s3)n2)cc1)N1CCC(N2CCCC2)CC1 | binding, competition with immobilised ligand | 1 µM | 48% |
| c1cnn2ncc(-c3ccnc(N4CCC45COC5)n3)c2c1 | binding | 1 µM | 68% |
| Cc1c[nH]c2nccc(Oc3c(F)cc(Nc4cc(Cl)nc(N)n4)cc3F)c12 | cell-free assay, competition with immobilised ligand | 0.1 µM | 90% |
